Screening data from PubChem.
Kir21 block – inhibitors of mouse Kir2.1 inward-rectifier potassium channel; HEK293-Kir2.1, FluxOR thallium flux fluorescence; hits give low values; B-score at 10 µM; 310,000 tested, 0.85% active;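 active = fluorescence ratio B-score at or below minus 3 SD of library scores, with starting-brightness B-score within 2 SD, cut at about -4.2 in these data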;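 note: channel flux triggered by added potassium and thallium sulfate stimulus; B-score of peak minus minimum fluorescence over baseline after thallium stimulus; more negative B-score means stronger Kir2.1 block with less thallium influx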
KCNK3 inh – human KCNK3 channel inhibition, primary screen; 340,000 tested, 0.84% active; O14649; B-score at 10 µM; CHO-KCNK3 thallium flux, FluxOR fluorescence; hits give low values;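 active = B-score under library mean minus 4 SD, starting fluorescence ratio at most library mean plus 5 SD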;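 note: more negative B-score means stronger inhibition of thallium flux through KCNK3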
Target sequence (O14649 whole entry, looked up): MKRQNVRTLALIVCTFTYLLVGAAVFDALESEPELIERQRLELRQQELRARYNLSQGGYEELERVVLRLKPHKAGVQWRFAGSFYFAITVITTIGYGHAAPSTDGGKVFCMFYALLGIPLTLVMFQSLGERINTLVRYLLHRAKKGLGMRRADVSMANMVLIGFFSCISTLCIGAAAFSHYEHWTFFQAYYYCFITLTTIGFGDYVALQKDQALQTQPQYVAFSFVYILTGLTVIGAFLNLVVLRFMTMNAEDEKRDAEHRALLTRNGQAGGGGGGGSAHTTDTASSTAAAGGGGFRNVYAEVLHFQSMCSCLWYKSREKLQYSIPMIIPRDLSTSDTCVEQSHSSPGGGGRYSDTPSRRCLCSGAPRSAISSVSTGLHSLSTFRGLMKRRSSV
hERG protect – compounds protecting human hERG from proarrhythmic drug block; Q12809; CHO-hERG, FluxOR thallium flux, dofetilide IC70 present; activation (rescue from dofetilide block), less the hit threshold, % at 10 µM; 310,000 tested, 0.51% active; AID 1511;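 active = activation above the mean of controls blocked by dofetilide plus 5 SD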;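 note: thallium influx through hERG after potassium depolarization seen as dye fluorescence rise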
KCNQ1 inh – human KCNQ1 channel inhibition | CHO-K1 KCNQ1, FluxOR thallium flux fluorescence; hits give high values | 310,000 tested, 1.3% active | B-score at 10 µM | P51787;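 active = compounds whose thallium flux B-score, printed positive for inhibition, exceeds three library SD while starting fluorescence stays within three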;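 note: channel opened by potassium depolarization with thallium stimulus after 20 min compound exposure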
KCNQ1 act – human KCNQ1 channel potentiation or activation; CHO-K1 KCNQ1, thallium flux FluxOR fluorescence; hits give high values; B-score at 10 µM; 310,000 tested, 0.35% active; AID 2648;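 active = fluorescence ratio B-score, a plate-corrected score, at least three library SD, with initial intensity B-score within 5 SD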
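Test system: CHO-K1 cells stably expressing KCNQ1 / Medium: assay buffer / Also added: depolarizing K+/Tl+ stimulus, K2SO4 and Tl2SO4 each 12.5 mM in 5x stock / Incubation: 90 min dye loading and 20 min compound exposure, both at room temperature / Signal: thallium influx via FluxOR fluorescence, kinetic imaging / Evaluation: B score of baseline-normalized fluorescence ratio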
KCNK9 inh – inhibitors of human KCNK9 two-pore domain potassium channel; B-score at 10 µM; AID 488922; HEK293 KCNK9, FluxOR thallium flux fluorescence; hits give low values; 310,000 tested, 1.2% active;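 active = ratio B-score over 3 SD below the library mean, with starting fluorescence within 5 SD of its mean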;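 note: negative B-score means less thallium flux so channel inhibition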
Active calls of the source: *; i = inactive; . = no result shown. In the library only some 3.7% were active in any assay of this set; here they are far more common.

SMILES | Kir21 block | KCNK3 inh | hERG protect | KCNQ1 inh | KCNQ1 act | KCNK9 inh
CCN(CC)S(=O)(=O)c1cccc(C(=O)/C=C2/N(C)c3ccccc3C2(C)C)c1 | -0.02 | i | -15 | i | i | -7.7*
CC(C)(O)/C=C/C[C@](C)(O)C1CC[C@]2(C)C1[C@H](O[C@H]1O[C@@H](CO)[C@H](O)[C@@H](O)[C@@H]1O)CC1[C@@]3(C)CC[C@H](O)C(C)(C)C3[C@@H](O)C[C@]12C (some centres undefined) | . | i | . | . | . | .
COC(=O)Oc1ccc(/C=C/C(=O)OC(C)C)cc1OC(=O)OC | -1.4 | i | 6.6* | i | i | i
COc1ccc(-c2nc3ccccc3nc2-c2ccccc2)cc1 | 1.7 | i | -5 | i | i | i
O=C(c1ccccc1)c1ccc(OCC(O)CNC2CCCc3ccccc32)cc1 (centres undefined) | -6.2* | i | -14 | i | i | i
COCCNC(=O)C(=O)NNC(=O)CCc1ccccc1 | 0.9 | i | 2 | i | i | i
CN(C)CCCNc1nc2sc3c(c2c(=O)n1CCc1ccccc1)CCCCC3 | -5.4* | i | -14 | i | i | i
Cc1cccc(NC(=O)CSCc2c(C)noc2C)c1C | 0.05 | i | -6 | i | i | i
C=CCn1c(NCc2c[nH]c3ccccc23)nc2ccccc21 | -5.6* | i | -16 | i | i | i
c1ccc(Nc2nc(N3CCCCC3)nc(N3CCCCC3)n2)cc1 | -1.7 | i | -14 | 9* | i | i
Cc1sc2nc(C(C)C)nc(SCC(=O)NCc3ccco3)c2c1C | -2.9 | i | 8.7* | i | 12* | i
CC(=O)/C(=C/N(C)C)C(=O)Nc1ccc(Cl)cc1Cl | -0.06 | i | -7 | 10* | i | i
O=C1c2ccccc2-c2onc3ccc(NCc4ccco4)c1c23 | -1.8 | i | -24 | i | i | i
COCCNC(=O)/C(C#N)=C/c1ccc(N2CCOCC2)o1 | -6.7 | i | -21 | i | i | i
O=C(CSc1nnc(SCc2cccc3ccccc23)s1)N/N=C/c1c[nH]c2ccccc12 | 0.08 | i | -1 | i | i | i
CC(C)(C)C(=O)CC(=O)Nc1ccc(Cl)c(N)c1 | 0.02 | i | 4.9* | i | i | i
CCCCn1nnc(NC(=O)C(c2ccccc2)c2ccccc2)n1 | -1.6 | i | -22 | i | i | i
COc1cc(NC(=O)CN2C(=O)COc3ccccc32)cc(OC)c1 | . | i | . | . | . | .
Cc1cc(C)nc(N2CCCC(C(=O)NCc3ccccc3)C2)n1 (centres undefined) | -2.1 | i | 5.2* | i | i | i
C=CCC[C@H](Cc1ccc(F)cc1)C(=O)OC[C@@H](NC(=O)[C@H](CC=C)CC(=O)NCCO)c1ccccc1 | . | i | . | . | . | .
CN(CCC#N)C(=O)COC(=O)c1c2c(nc3ccccc13)/C(=C\c1ccco1)CC2 | . | -8.9* | . | . | . | .
CC(C)Oc1ccccc1OCCCOc1cccc2cccnc12 | -6.6* | i | -20 | i | i | i
O=C(O)c1nn(Cc2ncc(-c3cccc(Cl)c3)o2)c(=O)c2ccccc12 | 2.3 | i | -17 | i | i | i
COc1ccccc1COC(=O)c1cccc(S(=O)(=O)N2CCCC2)c1 | . | -9.6* | . | . | . | .
CC(=O)c1ccc(S(=O)(=O)NC2CC(=O)N(c3ccc(Cl)cc3)C2)cc1 (centres undefined) | -1.2 | i | -14 | i | i | i
SMILES | Kir21 block | KCNK3 inh | hERG protect | KCNQ1 inh | KCNQ1 act | KCNK9 inh
O=C(COC(=O)C1(c2cccc(F)c2)CCCC1)NCc1cccs1 | -5.3* | i | -22 | i | i | i
COc1ccc2cc(C(=O)C3CCCN(C(=O)c4cccnc4)C3)ccc2c1 (centres undefined) | 1.4 | i | -11 | i | i | i
CCN(CC)CCNC(=O)CCc1c(C)nc2c(c(C)nn2-c2ccc(C)cc2)c1C | -4.5* | i | -10 | i | i | i
O=c1[nH]c2c(s1)C(c1ccco1)C1C3CCC(C3)C1S2 (centres undefined) | -0.78 | i | -8 | i | i | i
COc1ccc(CC(=O)n2nc(-c3ccccc3)nc2NCc2ccco2)cc1 | -0.41 | i | -6 | i | i | i
Cc1ccc2cc(CN(Cc3ccco3)C(=O)NCc3ccccc3)c(=O)[nH]c2c1C | -0.27 | i | -5 | i | i | i
